Activity calls are given as the source filed them. No cut-off for these calls is given here.
Tests used:
RT-112 [1] = assay: Antiproliferative activity against human RT112 cells after 48 hrs by MTT assay; format: functional, cell-based; conditions: RT-112, 48 h
Outline: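 RT112 bladder carcinoma cells in RPMI 1640 with 10% FCS and 2 mM glutamine, 37 °C, 5% CO2. Seeded 3×10^3 cells/well, treated after 24 h with a concentration series for 48 h; DMSO vehicle control. MTT 3 h at 37 °C, formazan dissolved in DMSO, A570 with 650 nm reference. Survival relative to vehicle (100%); IC50 from dose-response curves; triplicates, three independent experiments.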

RT-112 [2] = assay: Cell cycle arrest in human RT112 cells by accumulation of cells at G2/M phase at 3 uM after 12 hrs by propidium iodide-staining-based flow cytometry (reference value: 14%); format: functional
RT-112 [3] = assay: Cell cycle arrest in human RT112 cells by accumulation of cells at G1 phase at 3 uM after 12 hrs by propidium iodide-staining-based flow cytometry (reference value: 69%); format: functional
RT-112 [4] = assay: Cell cycle arrest in human RT112 cells by accumulation of cells at S phase at 3 uM after 12 hrs by propidium iodide-staining-based flow cytometry (reference value: 17%); format: functional
RT-112 [5] = assay: Cell cycle arrest in human RT112 cells by accumulation of cells at G2+M phase at 3 uM after 24 hrs by propidium iodide-staining-based flow cytometry (reference value: 14%); format: functional
RT-112 [6] = assay: Induction of apoptosis in human RT112 cells assessed as hypodiploid DNA at sub-G1 phase after 48 hrs by propidium iodide-staining-based flow cytometry; format: functional, cell-based
Outline: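 Same PI/RNase flow cytometry as the cell cycle work in RT112 cells, with treatment extended to 48 h. Apoptosis scored as a hypodiploid (sub-G1) DNA peak; DMSO vehicle as control.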

RT-112 [7] = assay: Cell cycle arrest in human RT112 cells by accumulation of cells at G2+M phase at 4 uM after 12 hrs by propidium iodide-staining-based flow cytometry (reference value: 14%); format: functional
RT-112 [8] = assay: Cell cycle arrest in human RT112 cells by accumulation of cells at G2+M phase at 4 uM after 24 hrs by propidium iodide-staining-based flow cytometry (reference value: 14%); format: functional

SMILES	IC50 (RT-112 [1])	other results
CN(C)c1ccc(/C=C/C(=O)c2cn(C)c3ccccc23)cc1	7.5 µM	
COc1cc(OC)c(/C=C/C(=O)c2cn(C)c3ccccc23)c(OC)c1	3.2 µM	Activity (RT-112 [2]): 74%; Activity (RT-112 [3]): 16%; Activity (RT-112 [4]): inactive; Activity (RT-112 [5]): Active; Activity (RT-112 [6]): Active
COc1ccc(/C=C/C(=O)c2cn(C)c3ccccc23)c(OC)c1	57.7 µM	
Cn1cc(C(=O)/C=C/c2ccccc2)c2ccccc21	30.6 µM	
Cn1cc(/C=C/C(=O)c2cn(C)c3ccccc23)c2ccccc21	63 µM	
CN1CCN(c2ccccc2/C=C/C(=O)c2cn(C)c3ccccc23)CC1	26.4 µM	
CN1CCN(c2ccc(/C=C/C(=O)c3cn(C)c4ccccc34)cc2)CC1	11.7 µM	
Cn1cc(C(=O)/C=C/c2ccccc2F)c2ccccc21	28.7 µM	
Cn1ccc2cc(/C=C/C(=O)c3cn(C)c4ccccc34)ccc21	4 µM	Activity (RT-112 [7]): 65%; Activity (RT-112 [8]): 34%; Activity (RT-112 [6]): Active
COc1cc(OC)c(/C=C/C(=O)c2cn(C)c3ccc(C(=O)O)cc23)c(OC)c1	86.1 µM	
COc1cc(OC)c(/C=C/C(=O)c2cn(C)c3ccc(OC)cc23)c(OC)c1	3.1 µM	Activity (RT-112 [2]): 91%; Activity (RT-112 [3]): 5%; Activity (RT-112 [4]): inactive; Activity (RT-112 [5]): Active; Activity (RT-112 [6]): Active
COc1cc(OC)c(C(=O)/C=C/c2ccc3c(ccn3C)c2)c(OC)c1	54.3 µM	
COc1cccc(OC)c1/C=C/C(=O)c1cn(C)c2ccccc12	47.4 µM	
Cn1cc(C(=O)/C=C/c2c(Cl)cccc2Cl)c2ccccc21	7.8 µM	
COc1cc(/C=C/C(=O)c2cn(C)c3ccccc23)cc(OC)c1OC	42.4 µM	

— ChEMBL document CHEMBL1833941, “Structural requirement of arylindolylpropenones as anti-bladder carcinoma cells agents” (Bioorg Med Chem, 2011)
